Screening results (PubChem)
Sampled rows, rich in hits. Any-hit rate of the full collection: about 3.7%.
Beta2AR agonist = activates human beta-2 adrenergic receptor causing internalization; P07550; Am2.2-beta2AR cells, FAP receptor internalization, flow cytometry; response, % (no concentration beside the values); 340,000 compounds, 0.43% hits; AID 504454;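 active means response above a set limit, near 3 SD of response in nonfluorescent compounds, cut at about 42% in these data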
Mdm2 MdmX PPI = human Mdm2/MdmX binding inhibition. inhibition, % at 8 µM. 330,000 compounds, 3% hits. SaOS-2 split-luciferase Mdm2/MdmX complementation, luminescence. O15151+Q00987;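 active means inhibition of at least 50% at 8 µM in the primary screen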
Target sequence (O15151 whole entry, looked up): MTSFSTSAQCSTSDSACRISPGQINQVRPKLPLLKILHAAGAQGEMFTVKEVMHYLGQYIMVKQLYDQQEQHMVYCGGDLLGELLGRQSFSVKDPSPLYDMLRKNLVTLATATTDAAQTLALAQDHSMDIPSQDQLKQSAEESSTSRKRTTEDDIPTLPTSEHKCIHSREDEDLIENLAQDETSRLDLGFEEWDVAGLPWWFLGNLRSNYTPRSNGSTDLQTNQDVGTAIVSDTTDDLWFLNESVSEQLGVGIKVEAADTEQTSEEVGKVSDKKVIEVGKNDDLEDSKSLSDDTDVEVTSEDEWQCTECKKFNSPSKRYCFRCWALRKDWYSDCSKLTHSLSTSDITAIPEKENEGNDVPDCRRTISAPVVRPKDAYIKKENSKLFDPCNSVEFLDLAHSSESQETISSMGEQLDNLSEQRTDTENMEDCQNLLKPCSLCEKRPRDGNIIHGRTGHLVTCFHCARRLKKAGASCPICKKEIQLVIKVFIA
Target sequence (Q00987 whole entry, looked up): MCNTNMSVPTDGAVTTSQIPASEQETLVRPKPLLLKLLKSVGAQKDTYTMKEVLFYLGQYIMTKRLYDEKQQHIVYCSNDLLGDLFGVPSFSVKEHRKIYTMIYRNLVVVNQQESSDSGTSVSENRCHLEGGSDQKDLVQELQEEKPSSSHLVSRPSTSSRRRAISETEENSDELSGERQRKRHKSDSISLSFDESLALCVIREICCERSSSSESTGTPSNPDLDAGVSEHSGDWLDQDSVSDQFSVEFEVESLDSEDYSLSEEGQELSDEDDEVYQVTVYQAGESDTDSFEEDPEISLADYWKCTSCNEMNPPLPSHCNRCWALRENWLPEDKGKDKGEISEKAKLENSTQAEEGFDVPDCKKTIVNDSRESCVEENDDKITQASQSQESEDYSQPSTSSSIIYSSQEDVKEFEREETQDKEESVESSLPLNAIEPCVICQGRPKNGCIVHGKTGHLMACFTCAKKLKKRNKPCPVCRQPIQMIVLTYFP
Dynein cargo inh = dynein cargo transport inhibition | 3617.4 mouse cells, GR-EGFP nuclear translocation imaging; test concentration mostly 20 µM; stimulated with dexamethasone, 1 µM; hits give low values | z-score, hits read low | 220,000 compounds, 0.47% hits;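 active means plate z-score of nuclear minus cytoplasmic receptor signal below a set negative limit, without overly bright fluorescence or cell loss, cut at about -3.5 in these data, passing the limit was not always enough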;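 further: z-score of nuclear minus cytoplasmic ring GR-EGFP intensity difference per well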
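Also added – dexamethasone, 1.0 µM final · Buffer or medium – tet-free, stripped-serum medium · Schedule – induction 48 h, compound 1 h, agonist 30 min · Detection – formaldehyde fixation, Hoechst nuclear stain, 10x automated fluorescence imaging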
XBP1 UPR activ = adaptive UPR (XBP1) activation. CHO-XBP1 luciferase reporter, IRE1-XBP1 UPR activation, luminescence; percent of tunicamycin response, DMSO as zero. activation, % at 20 µM. 330,000 compounds, 0.33% hits. AID 463104;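 active means versus positive control, 20 µM dose yields 30% or more activation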
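assay system = CHO-XBP1 luciferase reporter cells | amount = 1000 cells/well | buffer or medium = F12 plus 10% FBS | compound dosing = single point, 20 µM final compound, 1% DMSO | incubation = 16-18 h cell attachment at 37 °C, then 6 h compound exposure | detection = Steady-Glo luminescence read | controls = tunicamycin 10 µg/mL and vehicle-only wells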
MDM2 E3 inh = Mdm2 E3 ligase (human) inhibition; cell-based MDM2 ubiquitination luciferase reporter, 2 h; 0 = plate control, 100 = twice control, blank-subtracted; signal enhancement, % at 5 µM; 210,000 compounds, 0.11% hits;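 active means signal enhancement of 30% or more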;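 further: luminescence tracks abundance of the self-degrading MDM2-luciferase fusion protein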
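Test system: mammalian cells stably expressing self-ubiquitinating, self-degrading MDM2 E3–luciferase fusion; Amount: 2000 cells in each well; Medium: DMEM; Schedule: 4 h settle plus 2 h compound, 37 °C; Technique: SteadyLite luciferase luminescence after 15 min room-temperature reagent incubation; Benchmarks: plate control and blank wells.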
CHOP UPR activ = apoptotic UPR (CHOP) activation; activation, % at 10 µM; 330,000 compounds, 0.34% hits; AID 449763; CHO-CHOP luciferase reporter, luminescence; percent of tunicamycin response over DMSO baseline;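 active means at 10 µM dose, activation of 40% or more, normalized to positive control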
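Assay system: CHO cells with stable CHOP pathway luciferase reporter; Buffer or medium: F12 plus 10% serum; Times: 16-18 h cell attachment, then 6 h compound exposure, 37 °C; Signal: luciferase luminescence; Read-out basis: percent activation relative to tunicamycin control; Control set: tunicamycin high control, DMSO low control.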
Mdm2-MdmX conf = human Mdm2/MdmX binding inhibition, confirmed; luminescent assay; inhibition, % at 8 µM; shares compounds with Mdm2 MdmX PPI; 10,000 compounds, 55% hits; in the data active means inhibition above about 40%
Full FLuc ctr = full-length luciferase inhibition in Mdm2/MdmX counter-screen; shares compounds with Mdm2 MdmX PPI; SaOS-2 full-length luciferase counterscreen, luminescence; inhibition, % at 8 µM; 6,200 compounds, 77% hits;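 active means mean inhibition at 8 µM reaching about 37%, which flags the compound as non-specific, limit read from the data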;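 further: p53-null SaOS-2 cells with luciferase driven by a doxycycline-inducible promoter; compound on cells about two nights before reading with doxycycline added after day one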
A number is an active result; . = inactive; / = no result shown; ! = repeats disagree.

SMILES | Beta2AR agonist | Mdm2 MdmX PPI | Dynein cargo inh | XBP1 UPR activ | MDM2 E3 inh | CHOP UPR activ | Mdm2-MdmX conf | others
Cc1[nH]c(C)c(S(=O)(=O)N2CCN(c3ccccc3)CC2)c1C(=O)N1CCCCC1 | . | . | / | . | / | . | /
CCOc1ccccc1OCCC(=O)NNC(=O)Cn1nc(C)cc1C | . | . | / | . | / | . | /
O=C(Cn1cnc2c(nnn2Cc2ccc(F)cc2)c1=O)Nc1ccc2c(c1)OCCO2 | . | 71 | / | . | / | . | .
O=C(NCc1ccccc1Cl)C1CCN(C(=O)c2ccco2)CC1 | / | . | / | . | / | . | /
COc1ccccc1N1CCN(C2CCCN(C(=O)CCn3cncn3)C2)CC1 (centres undefined) | . | . | / | . | / | . | /
Nc1[nH]nc2nc(NCc3ccccc3)c3c(c12)CCN(Cc1ccccc1)C3 | . | 52.5 | . | . | . | . | .
CC1Cc2ccccc2N1C(=O)CSc1nc2c(c(=O)n(C)c(=O)n2C)n1Cc1ccccc1 (centres undefined) | . | 50 | . | . | . | . | .
CCOc1ccc(C(=O)N[C@H](C(=O)Nc2cccc(S(=O)(=O)N3CCCCC3)c2)C(C)C)cc1 | . | 51 | . | . | . | . | .
Cc1cc(=O)oc2cc(Oc3ccc([N+](=O)[O-])cc3[N+](=O)[O-])ccc12 | . | 59.7 | . | . | . | . | 64.6 | Full FLuc ctr=52.4
O=c1[nH]c(C2CCN(S(=O)(=O)c3ccc4c(c3)OCCO4)CC2)nc2c1nnn2Cc1c(F)cccc1Cl | . | 56 | / | . | / | . | 47 | Full FLuc ctr=59
O=C(N/N=C/c1sc2ccccc2c1O)c1ccccc1 | . | 67.7 | . | . | . | . | 67.3 | Full FLuc ctr=41.2
CCOC(=O)c1c(CSCc2ccccc2)oc2ccc(O)c(CN(C)C)c12 | . | 54.2 | . | . | . | . | 46.9 | Full FLuc ctr=64.8
Cc1ccc2oc(/N=C(\N)NC(=O)C(C)(C)C)nc2c1 | . | 87 | . | . | . | . | 94 | Full FLuc ctr=.
Cc1c(C(=O)NNC(=S)Nc2ccc(S(N)(=O)=O)cc2)oc2ccccc12 | . | . | / | . | / | . | /
Cc1ccc(CN2CC(C(=O)Nc3ccncc3)CC2=O)cc1 (centres undefined) | . | . | / | . | / | . | /
O=C(Nc1nccs1)c1cc(-c2ccccn2)nc2c(Cl)cccc12 | . | 77.9 | / | . | / | . | .
CCOc1ccc(NC(=O)CSc2ccc(-c3ccccn3)nn2)cc1 | . | . | . | . | . | . | /
Cc1ccc(C)c(OCCC(=O)NNC(=O)c2cc(C)oc2C)c1 | . | . | / | . | / | . | /
O=C(CCN1C(=O)/C(=C/c2ccccc2F)SC1=S)Nc1ccccn1 | . | . | / | . | / | . | /
Cc1ccccc1Nc1nc(N)nc(CCl)n1 | . | 94 | . | . | . | . | 91 | Full FLuc ctr=40
Cc1cc(C)c2sc(NNC(=O)c3ccc(S(=O)(=O)N4CCc5ccccc5C4)cc3)nc2c1 | . | 83 | . | . | / | . | 85 | Full FLuc ctr=42
Cc1cc(NC(=O)CCCSc2nc(-c3ccco3)cc(C(F)(F)F)n2)no1 | . | . | . | . | . | . | /
CN(C(=O)COC(=O)CNC(=O)c1ccccc1F)C1CCCCC1 | . | . | / | . | / | . | /
NC(=O)c1ccc(NC(=O)COC(=O)c2cc3ccccc3cc2O)cc1 | . | 54 | / | . | / | . | .
C=C(C)[C@@H]1CC[C@]2(C(=O)O)CC[C@]3(C)[C@H](CC[C@@H]4[C@@]5(C)CC[C@H](O)C(C)(C)[C@@H]5CC[C@]43C)[C@@H]12 | . | 55 | . | . | . | . | .
SMILES | Beta2AR agonist | Mdm2 MdmX PPI | Dynein cargo inh | XBP1 UPR activ | MDM2 E3 inh | CHOP UPR activ | Mdm2-MdmX conf | others
CCC(=O)NC1=C(Cl)C(=O)C(NC(=O)CC)=C(Cl)C1=O | . | 58 | . | . | . | . | 44 | Full FLuc ctr=.
COc1ccc2[nH]c(C(=O)O)c(NS(=O)(=O)c3ccc(C)cc3C)c2c1 | . | . | / | . | / | . | /
C/C(=N\Nc1ccccc1[N+](=O)[O-])c1ccc(N2CCOCC2)cc1 | . | . | . | . | . | . | /
O=C(Nc1cc(Sc2ccccn2)cc([N+](=O)[O-])c1)c1cccc(Cl)c1 | . | . | . | . | . | . | /
O=C(CCNC(=O)c1ccc([N+](=O)[O-])cc1)NCc1ccco1 | . | . | / | . | / | . | /
COc1ccc(-c2csc3ncnc(Sc4nnnn4C)c23)cc1 | . | 68 | / | . | / | . | 46 | Full FLuc ctr=.
CC(=O)Nc1ccc(C(=O)NC2CCSc3ccccc32)cc1 (centres undefined) | . | . | / | . | / | . | /
CCCCCCCCCC[N+](C)(C)CC/C=C1/c2ccccc2Sc2ccc(Cl)cc21 | . | 82.8 | / | . | / | . | 76.5 | Full FLuc ctr=.
CC1=C(C(=O)Nc2cccc(C(=O)NCc3ccccc3C)c2)SCCO1 | . | . | / | . | / | . | /
Cc1cc(C(=O)CSc2nnc(-c3ccccc3)o2)c(C)n1CC1COc2ccccc2O1 (centres undefined) | . | . | . | . | . | . | /
COc1ccc(-n2c(SCC(=O)NCC3CCCO3)nc3c(c2=O)SC(C)C3)cc1 (centres undefined) | . | . | / | . | / | . | /
COCCNC(=O)c1ccc2c(Cl)c3c(nc2c1)CCC3 | . | . | / | . | / | . | /
CC1=C(C#N)c2nc(N)c(C#N)c(C)c2/C1=C\c1ccc(OCC(=O)O)c(Cl)c1 | . | . | . | . | . | . | /
CCOC(=O)c1c(COc2ccccc2)oc2ccc(O)cc12 | / | . | . | . | . | . | /
Cc1cccc(Nc2nc(N3CCOCC3)nc(N3CCOCC3)n2)c1 | . | 51 | / | . | / | . | .
Oc1ccc(F)c2cccnc12 | . | . | . | . | . | . | /
Cc1ccc(S(=O)(=O)c2nc(-c3ccccc3Cl)oc2N(C)C)cc1 | . | 56 | / | . | / | . | 72 | Full FLuc ctr=73
O=C1c2ccccc2C(=O)c2c(Nc3ccc(CCO)cc3)ccc(O)c21 | . | 72.3 | . | . | . | . | . | Full FLuc ctr=.
CC(=O)c1cccc(NC(=O)N2C3CCC2CC(NC(=O)C2CC2)C3)c1 (centres undefined) | . | . | . | . | . | . | /
O=C(O)c1sccc1Oc1ccc(NS(=O)(=O)c2ccccc2)cc1 | . | . | / | . | / | . | /
